A selection: hits, their analogues and other compounds. The true share with any hit is near 3.5%.
FN deposit inh – inhibitors of fibronectin matrix deposition, primary screen, AH1F cells, Alexa488-fibronectin fluorescence, plate reader. AH1F fibroblasts, overnight. inhibition, % at 12.6 µM. 350,000 compounds, 0.086% hits. AID 743247, 2014;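 active means mean inhibition across replicates of 30% or more, regardless of how many single replicates reach that level; inconclusive means mean under 30% yet at least half of replicates reach 30%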;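 further: positive control wells lacked labelled fibronectin entirely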
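Assay system: AH1F fibroblasts assembling fluorescent fibronectin matrix; Amount: 10000 AH1F cells per well; Buffer or medium: DMEM, 2% serum; Probe or stimulus: Alexa488-fibronectin, 24 nM final in well; Doses: single compound dose, delivered by pin transfer; Incubation: 1 h adhesion, overnight exposure; Measured by: fluorescence 485/525 nm; Read-out: fibronectin deposition inhibition.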
Ecoli rRNA inh – reduced GFP signal of wild-type E. coli, primary screen, bacterial rRNA inhibitor project, GFP/RFP fluorescence, OD600, single point. E. coli WT GFP vs humanized-ribosome RFP mutants, 24 h; active compounds read low; DMSO median 0, no signal -100. AID 720706, 2013. 350,000 compounds, 1.6% hits. GFP signal change (wild-type ribosome), % (no concentration beside the values);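 active means significant combined selectivity score with lowered wild-type GFP, culture density cut under 30%, mutant RFP and density less affected; inactive means any of these conditions unmet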
DENV2 CPE – inhibitors of DENV2 cytopathic effect, primary screen, cell-based, plate reader, single concentration. DENV2-infected cells, cytopathic effect rescue. CPE inhibition, % at 9.99 µM. 350,000 compounds, 1.7% hits. AID 651640, 2012; in the data active means CPE inhibition above about 20%, passing the limit was not always enough; inconclusive means no clear call, values can overlap the other calls; tested in BHK-21 cells;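 further: 0% = median of neutral control wells and 100% = median of positive control wells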
HIV Env fusion – inhibitors of HIV-1 Env-driven cell-cell fusion, primary screen, HeLa-JRFL effector, CEM21 target cells, luciferase | AID 651610, 2012 | 360,000 compounds, 1.1% hits | inhibition, % at 12.3 µM;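 active means mean replicate inhibition score of at least 50 and every replicate individually at or above 50; inconclusive means only one of the two criteria met; inactive means mean below 50 and not all replicates reaching 50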;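 further: 0% = plate neutral controls and 100% = maraviroc near 300 nM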
PglD inh – C. jejuni PglD acetyltransferase inhibitors, primary screen, biochemical, DTNB colorimetric, single point | UDP-N-acetylbacillosamine N-acetyltransferase PglD (Campylobacter jejuni) | purified PglD enzyme, DTNB colorimetric CoA detection | AID 602405, 2012 | inhibition, % at 12.5 µM | 360,000 compounds, 0.098% hits; in the data active means inhibition above about 16%, passing the limit was not always enough; inconclusive means no clear call, values can overlap the other calls
PGC1a acetyl inh – inhibitors of PGC1a acetylation signal, primary screen, cell-based, U2OS, AlphaScreen, inhibitor mode. AID 651687, 2012. inhibition, % at 15.6 µM. 350,000 compounds, 0.17% hits. AlphaScreen anti-acetyl-lysine; with virally co-expressed GCN5 acetyltransferase;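 active means every replicate shows inhibition of at least 40%; inconclusive means mean inhibition at least 40% but some replicate below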;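 further: 0% = neutral control wells and 100% = positive control wells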
The depositor's hits bear a star; u = inconclusive; x = not tested or not shown; [ ] = another dose, or the depositor's remark.

SMILES | FN deposit inh | Ecoli rRNA inh | DENV2 CPE | HIV Env fusion | PglD inh | PGC1a acetyl inh
COc1cc2nc(Nc3ccc(F)cc3)nc(N)c2cc1OC | -2 | -16* | -4 | -16 | 7 | x
COc1ccc(CN(C)CC(=O)Nc2cccc3ccccc23)cc1F | 4 | -15 | u | 5 | 5 | x
CO[C@@H]1CN(C)C(=O)c2ccc(NS(C)(=O)=O)cc2OC[C@H](C)N(Cc2nccs2)C[C@@H]1C | 3 | -1 | 72* | 9[16.7 µM] | -1 | 4
COc1ccc(S(=O)(=O)Nc2c(C)nn(C)c2C)cc1Br | 1 | -4 | 31* | x | 0 | -3
Cc1ccc(NC(=O)CCCSc2nc3ccccc3[nH]2)cc1 | -7 | -27 | -4 | 2 | x | -1
CCOc1ccccc1C=C1SC(=S)NC1=O | -4 | -51 | 35* | 78* | 0 | 0
O=C(CCNS(=O)(=O)c1cccs1)N1CCN(c2cccc(Cl)c2)CC1 | -7 | 1 | 2 | -4 | -4 | x
N#C/C(=C\c1cccc(O)c1)c1nc2ccccc2o1 | 0 | -18* | 6 | -21 | 2 | -4
CCOC(=O)C1CCCN(C(=O)c2ccc(OC(C)=O)cc2)C1 (stereo not drawn) | 1 | x | x | -59 | -1 | 2
COc1ccc(NC(=O)Nc2cccc3c2O[C@@H](CN(C)Cc2ccc(C(F)(F)F)cc2)[C@H](C)CN([C@@H](C)CO)C3=O)cc1 | x | 1 | -2 | 14[16.7 µM] | -3 | -1
Cc1nc2c(o1)C(=O)c1ccccc1C2=Nc1ccccc1 | -1 | 2 | -5 | 79* | x | x
CCCN(C)C[C@H]1Oc2cc(-c3cccc(OC)c3)ccc2S(=O)(=O)N([C@@H](C)CO)C[C@H]1C | x | -2 | 5 | -10[16.7 µM] | -5 | -13
CNC(=S)NNC(=O)CSCc1c(Cl)cccc1Cl | -12 | -21* | 4 | 2 | -5 | -6
COc1ccc2[nH]c3c(=O)n4c(nc3c2c1)SCCC4 | x | -28* | 0 | -16 | -2 | -15
O=C(Nc1cccc(F)c1)N[C@H]1CC[C@H](CCNS(=O)(=O)c2cccc(Cl)c2)O[C@@H]1CO | x | 1 | x | u | -3 | 8
C[C@H](CO)N1C[C@H](C)[C@H](CN(C)C)OCCCC[C@H](C)Oc2ccc(NC(=O)c3ccncc3)cc2C1=O | x | 1 | 5 | 9[16.7 µM] | 2 | 22
COc1ccc(NC(=O)Nc2ccc3c(c2)C(=O)N([C@@H](C)CO)C[C@H](C)[C@@H](CN(C)S(=O)(=O)c2ccc(C)cc2)OCCCC[C@H](C)O3)cc1 | x | 2 | -1 | 7[16.7 µM] | 2 | -10
Oc1ccc(Cl)cc1C1=NCCNC(C(F)(F)C(F)F)=C1 | x | -22* | x | 2 | -1 | 12
Cc1ccc(NC2=C(Cl)C(=O)OC2OC(=O)c2ccccc2)c(C)c1 (stereo not drawn) | 0 | -41* | 5 | -11 | x | 2
COc1cccc(OCCCN2CCN(S(=O)(=O)c3ccc(NC(C)=O)cc3)CC2)c1 | x | x | x | 63* | x | 0
Cc1nc2ccc(C(=O)N3c4ccccc4N=C(c4ccc(C(F)(F)F)cc4)C3C(=O)NC(C)(C)C)cc2[nH]1 (stereo not drawn) | -4 | 0 | 37* | 89* | x | x
COc1cc2nc(Nc3ccc(C)c(C)c3)nc(N)c2cc1OC | -6 | -38* | -1 | -12 | -7 | x
COc1ccccc1NC(=O)N1CCCCN2[C@H](CO)[C@H](c3ccc(C#Cc4ccccc4)cc3)[C@@H]2C1 | x | 6 | 25* | x | -3 | 2
CN(CCC1CCCCO1)C(=O)CCc1nnc(Cc2c[nH]c3ccccc23)o1 (stereo not drawn) | 7 | 7 | -1 | 14 | -2 | -4
C[C@H]1CN([C@@H](C)CO)C(=O)Cc2cc(NC(=O)Nc3ccc4c(c3)OCO4)ccc2O[C@H]1CN(C)Cc1ccc(C(=O)O)cc1 | x | 0 | 78* | -12[16.7 µM] | 2 | 5
SMILES | FN deposit inh | Ecoli rRNA inh | DENV2 CPE | HIV Env fusion | PglD inh | PGC1a acetyl inh
CO[C@@H]1CN(C)C(=O)c2cc(NC(=O)Nc3cccc(F)c3)ccc2OC[C@H](C)N(C(=O)C2CC2)C[C@H]1C | 12 | -7 | x | 18[16.7 µM] | x | -3
COc1ccc(Cl)cc1NC(=O)CN(C1CCCCC1)S(C)(=O)=O | 12 | x | x | 125* | 0 | -15
CCSc1ccc([C@@H]2[C@@H]3C(=O)N(CC)C(=O)[C@@H]3[C@]3(C(=O)OC)CCCCN23)cc1 | 5 | -24 | u | 63* | -2 | -3
Cc1ccc(S(=O)(=O)Nc2ccc3c(c2)CC(=O)N([C@H](C)CO)C[C@@H](C)[C@@H](CN(C)C(=O)Nc2cccc4ccccc24)O3)cc1 | x | 1 | 17 | -15[16.7 µM] | -2 | -17
COCC(=O)N1CC2(CN(C(=O)NC(C)C)C2)c2c(n(C)c3cc(OC)ccc23)[C@@H]1CO | x | 1 | 26* | x | x | -13
C[C@@H]1CN([C@@H](C)CO)C(=O)Cc2cc(NC(=O)Nc3cccc4ccccc34)ccc2O[C@H]1CN(C)C | x | 2 | 21* | x | 5 | 4
Cc1noc(C)c1NC(=O)N[C@H]1C=C[C@@H](CC(=O)N2CCCCC2)O[C@@H]1CO | -1 | 6 | -5 | 5[16.7 µM] | 2 | 5
Cc1ccccc1-c1cc(C(=O)NCc2ccc(OC(F)(F)F)cc2)nn1CC1CC(c2cccc([N+](=O)[O-])c2)=NO1 (stereo not drawn) | -1 | 10 | -10 | 31 | -1 | x
Nc1ccccc1C#Cc1ccccc1 | 0 | 4 | 110* | -115 | 1 | x
CS(=O)(=O)Nc1ccc2c(c1)[C@H]1C[C@@H](CC(=O)NC3CCCCC3)O[C@@H](CO)[C@H]1O2 | 3 | 1 | 4 | 16[16.7 µM] | 2 | 6
Cc1ccc(S(=O)(=O)N(C)C[C@@H]2Oc3ccc(NS(=O)(=O)c4ccc(Cl)cc4)cc3C(=O)N([C@@H](C)CO)C[C@H]2C)cc1 | x | -1 | -4 | 64*[16.7 µM] | x | -12
